Bioassay records deposited in PubChem BioAssay by several laboratories.
Shown are actives, neighbours in structure and some others; about 1.4% of the full set was active somewhere.
DAGLB inh = blocks human DAGLB lipase activity; inhibition, % at 5.17 µM; AID 504411; hit rate 0.059% among 340,000; HEK293T DAGLB membrane lysate, EnzChek fluorogenic substrate; in the data active = inhibition above about 34%;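 also: 0% = enzyme with vehicle and 100% = wells lacking enzyme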
Target sequence (Q8NCG7 whole entry, looked up): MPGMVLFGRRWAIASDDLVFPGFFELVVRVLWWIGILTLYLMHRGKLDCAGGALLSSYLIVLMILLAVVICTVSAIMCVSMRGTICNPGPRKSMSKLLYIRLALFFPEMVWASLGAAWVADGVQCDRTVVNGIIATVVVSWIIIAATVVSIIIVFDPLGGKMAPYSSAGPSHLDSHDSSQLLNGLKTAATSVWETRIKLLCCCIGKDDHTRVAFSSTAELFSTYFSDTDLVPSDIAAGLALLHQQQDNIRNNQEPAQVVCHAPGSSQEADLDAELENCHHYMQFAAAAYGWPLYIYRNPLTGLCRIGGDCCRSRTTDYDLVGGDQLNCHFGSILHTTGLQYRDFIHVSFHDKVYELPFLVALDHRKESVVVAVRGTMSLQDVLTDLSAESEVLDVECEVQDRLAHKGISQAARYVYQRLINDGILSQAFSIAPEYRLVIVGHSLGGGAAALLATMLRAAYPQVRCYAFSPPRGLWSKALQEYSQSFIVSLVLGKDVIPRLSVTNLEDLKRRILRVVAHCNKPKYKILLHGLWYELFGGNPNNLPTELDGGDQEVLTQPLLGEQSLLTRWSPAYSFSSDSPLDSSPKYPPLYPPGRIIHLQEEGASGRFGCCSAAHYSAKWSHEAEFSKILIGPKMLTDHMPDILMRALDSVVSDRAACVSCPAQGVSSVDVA
HTR5A inv ag = inverse agonist of human HTR5A in OPRM1-OPRD1 counter-screen. P47898. HTR5A cell line, luminescence, inverse agonism. inhibition, % at 9.3 µM. hit rate 0.083% among 340,000; in the data active = inhibition mostly above about 23%, no sharp cut-off; inactive = mostly below about 18%;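 also: 0% = cells with DMSO and 100% = no-cell wells with DMSO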
HTR5A ag ctr = HTR5A agonism, opioid heterodimer counter-screen; P47898; HTR5A agonist assay, luminescence, cell-based; activation, % at 9.3 µM; hit rate 0.61% among 340,000; AID 504692; in the data active = activation mostly above about 9.5%, no sharp cut-off; inactive = mostly below about 7.6%;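 also: 0% = cells with vehicle only and 100% = reference agonist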
MOR-DOR ag-1 = agonists of human mu-delta opioid receptor heterodimerization; cells, OPRM1-OPRD1 heterodimerization, luminescence; activation, % at 9.3 µM; hit rate 0.3% among 340,000; AID 504326;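 also: 0% = vehicle-treated cells and 100% = reference agonist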
OPRM1-OPRD1 inv = inverse agonists of human mu-delta opioid receptor heterodimerization; inhibition, % at 9.3 µM; hit rate 0.21% among 340,000; P35372+P41143; cell-based MOR-DOR heterodimer luminescence, inverse agonism; in the data active = inhibition above about 22%, passing the limit was not always enough;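 also: 0% = cells with DMSO and 100% = wells without cells with DMSO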
Arrestin-AP2 inh = human beta-arrestin and AP2 interaction inhibition; FITC-arrestin peptide / GST-AP2 beads, flow cytometry; AP2 beta2 appendage carries R879A mutation; inhibition, % at 10 µM; hit rate 0.31% among 340,000; AID 504490;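 active = inhibition above a set limit, near 3 SD of compounds lacking own fluorescence, cut at about 54% in these data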;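 also: plate controls were DMSO wells for no effect and 5 µM unlabelled arrestin peptide for full effect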
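System: GST-AP2 R879A glutathione beads. Medium: PBS with 0.05% Tween 20 and 0.1% BSA. Also added: FITC-arrestin peptide, 50 nM. Incubation: 12 min plus 1 h, RT. Measured by: high-throughput flow cytometry of beads, ex 488, em 535 nm. Evaluation: percent drop in bead-associated FITC signal.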
MOR-DOR ag-2 = counter-screen for HTR5A agonists: OPRM1-OPRD1 heterodimerization agonism; activation, % at 9.3 µM; shares compounds with HTR5A ag ctr; U2OS counter-screen cells, complementation luminescence, 3 h; hit rate 13% among 800
HTR5A ag confirm = HTR5A (human) agonism, confirmation; activation, % at 9.3 µM; shares compounds with HTR5A ag ctr; HTR5A agonist cell assay, luminescence; hit rate 17% among 800; in the data active = activation above about 17%;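 also: 0% = cells with vehicle only and 100% = full reference agonist response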
Active calls of the source: *; . = no result given. Rule as the data show it, unless noted: active = activation above about 18%; inactive = the rest.

SMILES | DAGLB inh | HTR5A inv ag | HTR5A ag ctr | MOR-DOR ag-1 | OPRM1-OPRD1 inv | Arrestin-AP2 inh | MOR-DOR ag-2 | HTR5A ag confirm
c1ccc(-c2nnc3oc(-c4cccs4)nn23)cc1 | -4 | . | . | . | . | . | . | .
COc1ccc2[nH]c3c(c2c1)CCNC3(C)CCc1ccc(Cl)nc1 (stereo unspecified) | 5 | -81 | 21* | -1 | 5 | 5 | 2 | 34*
O=C(COc1ccc(C(=S)N2CCC(Cc3ccccc3)CC2)cc1)N1CCOCC1 | -1 | -43 | 15* | -1 | 4 | -2 | 5 | 3
CCOc1ccc(S(=O)(=O)N2CCNC(=O)C2)cc1 | -2 | -57 | 20* | 0 | 0 | -6 | 0 | 2
COc1ccccc1CN(C)C(=O)CN1CCN(C(=O)c2cccs2)CC1 | 0 | 10 | 15* | -4 | 16 | 41 | 1 | 32*
COc1ccc(N)c2c1C(=O)c1ccccc1C2=O | 19 | 8 | -2 | -3 | 15 | 7 | . | .
Nc1ccc(C(=O)N/N=C/c2cccc(Oc3ccccc3)c2)cc1 | -1 | -84 | 23* | -2 | 14 | -21 | 0 | 27*
Cc1cc(C)cc(OCC(=O)NNC(=O)CC(C)c2ccccc2)c1 (stereo unspecified) | 0 | . | . | . | . | . | . | .
O=C(Nc1ccc2nc(SCc3ccc(Cl)cc3)sc2c1)c1ccccc1C(=O)N1CCOCC1 | 2 | -51 | 21* | 7 | -32 | -4 | 12 | 6
COC(=O)c1cc(-c2ccc(Br)cc2)n[nH]1 | -3 | -11 | 4 | 0 | -2 | -4 | . | .
COc1cc(/C=C2\SC(=O)N(CCN)C2=O)ccc1OS(=O)(=O)c1cc(C)ccc1C | 3 | -64 | 22* | 9 | -42 | 14 | 19* | 15
CC(C)Cn1c(N)c(C(=O)COC(=O)c2nccnc2N)c(=O)n(C)c1=O | -2 | -14 | 5 | -3 | 12 | 19 | . | .
COc1ccc(-c2cc3cc(F)ccc3cn2)cc1 | -10 | -65 | 24* | 5 | -30 | 8 | 22* | -1
C#CCN(C[C@@H]1[C@@H](OC(=O)NCc2ccccc2)[C@@H](OC(=O)NCc2ccccc2)CN(C(=O)OC(C)C)N1C(=O)OC(C)C)S(=O)(=O)c1ccc(C)cc1 | -12 | . | . | . | . | . | . | .
CN(CCO)c1nc(N)c(C#N)c(CC#N)c1C#N | 1 | -20 | 7 | -1 | 5 | 4 | . | .
C=CCc1cccc2cc(C(=O)N3CCOCC3)c(=O)oc12 | -3 | -31 | 8 | -2 | 11 | -6 | . | .
COc1cc(-c2nc3ccc(C)cn3c2Nc2ccc3c(c2)OCCO3)ccc1O | 4 | -108 | 43* | 2 | -13 | 2 | 3 | 39*
COc1ccc2ccccc2c1CNC(C)c1ccccc1 (stereo unspecified) | -4 | -6 | 2 | -3 | 14 | 25 | . | .
COC(=O)[C@H](CC(C)C)N1Cc2cc(OC)cc(OC)c2-c2ccccc2S1(=O)=O | -6 | 1 | 0 | -3 | 16 | -5 | . | .
O=C(N/N=C1\CCCc2ccccc21)c1ccccc1[N+](=O)[O-] | -3 | 3 | 15* | 3 | -20 | 3 | 2 | 15
N#CCCN(C(=S)NC(=O)c1cccs1)c1ccccc1F | 1 | -7 | 3 | -2 | 10 | 9 | . | .
CC1Cc2ccccc2N1C(=O)COC(=O)c1c2c(nc3ccccc13)CCCCC2 (stereo unspecified) | -8 | -91 | 22* | 6 | -29 | 14 | 12 | 4
CCN(CC)C(=O)c1ccc(S(=O)(=O)N2CCC(c3nc4ccccc4s3)CC2)cc1 | -2 | -55 | 21* | 2 | -15 | 3 | 5 | 4
CCN(CC)CCCN(Cc1cc2ccc(C)c(C)c2[nH]c1=O)C(=O)NC1CCCCC1 | -2 | -7 | -1 | -2 | 11 | 8 | . | .
CCCCNc1c(-c2ccc(OC)c(SC(C)CC)c2)nc2ccc(C)cn12 (stereo unspecified) | -5 | -14 | 6 | 14 | -77 | 2 | . | .
SMILES | DAGLB inh | HTR5A inv ag | HTR5A ag ctr | MOR-DOR ag-1 | OPRM1-OPRD1 inv | Arrestin-AP2 inh | MOR-DOR ag-2 | HTR5A ag confirm
O=C(Oc1c(Cl)cc(Cl)c2cccnc12)c1cccs1 | -3 | 11 | 17* | 6 | -29 | 17 | 8 | -1
CN(Cc1ccccc1)S(=O)(=O)c1ccc2c(c1)n(C)c(=O)n2C | 2 | -57 | 16* | 6 | -34 | 5 | 0 | -1
CCN(CC(=O)Nc1c(F)cccc1F)C(=O)CCCN1C(=O)c2cccc3cccc(c23)C1=O | -1 | . | . | . | . | . | . | .
Cc1nnc(SCc2ccc(C(=O)O)cc2)s1 | 0 | -18 | 16* | -2 | 9 | 20 | 2 | 2
COc1ccc(OC)c(NC(=O)CSc2nc3nc(C)cc(C)n3n2)c1 | 1 | -41 | 17* | -2 | 9 | 29 | 0 | -3
CCC1CCCCN1C(=O)COC(=O)c1cncc(Br)c1 (stereo unspecified) | 0 | . | . | . | . | . | . | .
COc1ccc(NC(=O)C2CC2(Cl)Cl)cc1S(=O)(=O)N1CCCCC1 (stereo unspecified) | 0 | . | . | . | . | . | . | .
Cc1noc(C)c1C(=O)OCC(=O)Nc1ccccc1C(=O)NC(C)c1ccccc1 (stereo unspecified) | 0 | -6 | 17* | 1 | -7 | 3 | 1 | 0
C=C1CCc2c([nH]c3ccc(OCC(C)C)cc23)C1=O | 4 | -81 | 22* | 5 | -26 | -3 | 9 | 14
O=C1N(c2ccccc2C(F)(F)F)O[C@@]1(c1ccccc1)C1CCCC1 | -10 | -78 | 29* | 4 | -22 | -2 | -1 | -3
CSc1cccc(NC(=O)N2CCc3ccc(NC(=O)c4ccccn4)cc3C2)c1 | -2 | -10 | 16* | 1 | -7 | 14 | 18 | 16
O=c1c(Cc2ccc(F)cc2)c(O)ccn1Cc1ccc(Cl)cc1Cl | 1 | -52 | 20* | -1 | 5 | 0 | 2 | 47*
COc1ccc(NC(=O)CSc2nc3nc(C)cc(C)n3n2)cc1 | -4 | -11 | 4 | -1 | 9 | -5 | . | .
COc1ccc(C(=O)CCC(=O)NCCc2c[nH]c3ccccc23)cc1 | -2 | -156 | 44* | -4 | 20 | 4 | 0 | 42*
O=C(NCc1ccccc1F)c1ccc(S(=O)(=O)N2CCCC2)cc1 | 4 | . | . | . | . | . | . | .
CC12CCC(O)CC1=CCC1C2CCC2(C)C3=NN=CC3CC12 (stereo unspecified) | 2 | 4 | -1 | 1 | -5 | 17 | . | .
COc1ccc(NC(=O)CSc2nnc3n2CCCCC3)cc1S(=O)(=O)N(C)C | -1 | . | . | . | . | . | . | .
